# Test system: Fibroblast
# Assay: Multiplex assay against human fibroblast
# Type: toxicity, cell-based
# Outline: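 Phenotypes for tubulin, mitochondrial mass and membrane permeability are expressed as per cents of healthy-nucleus cells. Cells were stained live at seeding with Hoechst33342, BioTracker Green Microtubule Cytoskeleton Dye, MitoTracker Red and Annexin V Alexa Fluor 680, then imaged after compound addition on a CQ1 microscope at 37°C and 5% CO2. Machine-learning gating in CellPathfinder separated Hoechst high-intensity objects from normal cells, divided normal cells by nuclear state (healthy, pyknosed, fragmented) and divided pyknosed cells into mitotic or apoptotic.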
# [1] = 12 h, 1 µM, compound concentration 1 uM, replicate 1
# [2] = 12 h, 1 µM, compound concentration 1 uM, replicate 2
# [3] = 12 h, 10 µM, compound concentration 10 uM, replicate 1
# [4] = 12 h, 10 µM, compound concentration 10 uM, replicate 2
# [5] = 24 h, 1 µM, compound concentration 1 uM, replicate 1
# [6] = 24 h, 1 µM, compound concentration 1 uM, replicate 2
# [7] = 24 h, 10 µM, compound concentration 10 uM, replicate 1
# [8] = 24 h, 10 µM, compound concentration 10 uM, replicate 2
# [9] = 48 h, 1 µM, compound concentration 1 uM, replicate 1
# [10] = 48 h, 1 µM, compound concentration 1 uM, replicate 2
# [11] = 48 h, 10 µM, compound concentration 10 uM, replicate 1
# [12] = 48 h, 10 µM, compound concentration 10 uM, replicate 2
smiles,measurement,setting,value
COc1cc2nc(N3CCN(C(=O)COc4c(OC)cccc4C(C)C)CC3)nc(N)c2cc1OC.Cl.Cl,Population Apoptotic (%),[1],50%
same,Population Fragmented Nuclei (%),[1],17%
same,Population Healthy Nuclei (%),[1],51%
same,Population Hoechst High Intensity Objects (%),[1],4%
same,Population Membrane Permeable-Phenotype (%),[1],3%
same,Population Mitochondria Different-Phenotype (%),[1],6%
same,Population Mitotic Cells (%),[1],50%
same,Population Normal (%),[1],95%
same,Population Pyknosed Nuclei (%),[1],30%
same,Population Tubulin-Different-Phenotype (%),[1],40%
same,Total Cell Count,[1],123
same,Population Apoptotic (%),[2],36%
same,Population Fragmented Nuclei (%),[2],39%
same,Population Healthy Nuclei (%),[2],42%
same,Population Hoechst High Intensity Objects (%),[2],9%
same,Population Membrane Permeable-Phenotype (%),[2],5%
same,Population Mitochondria Different-Phenotype (%),[2],7%
same,Population Mitotic Cells (%),[2],63%
same,Population Normal (%),[2],90%
same,Population Pyknosed Nuclei (%),[2],18%
same,Population Tubulin-Different-Phenotype (%),[2],43%
same,Total Cell Count,[2],182
same,Population Apoptotic (%),[3],33%
same,Population Fragmented Nuclei (%),[3],13%
same,Population Healthy Nuclei (%),[3],47%
same,Population Hoechst High Intensity Objects (%),[3],20%
same,Population Membrane Permeable-Phenotype (%),[3],0%
same,Population Mitochondria Different-Phenotype (%),[3],15%
same,Population Mitotic Cells (%),[3],66%
same,Population Normal (%),[3],79%
same,Population Pyknosed Nuclei (%),[3],38%
same,Population Tubulin-Different-Phenotype (%),[3],63%
same,Total Cell Count,[3],346
same,Population Apoptotic (%),[4],29%
same,Population Fragmented Nuclei (%),[4],22%
same,Population Healthy Nuclei (%),[4],46%
same,Population Hoechst High Intensity Objects (%),[4],10%
same,Population Membrane Permeable-Phenotype (%),[4],4%
same,Population Mitochondria Different-Phenotype (%),[4],8%
same,Population Mitotic Cells (%),[4],70%
same,Population Normal (%),[4],89%
same,Population Pyknosed Nuclei (%),[4],30%
same,Population Tubulin-Different-Phenotype (%),[4],56%
same,Total Cell Count,[4],283
same,Population Apoptotic (%),[5],68%
same,Population Fragmented Nuclei (%),[5],23%
same,Population Healthy Nuclei (%),[5],58%
same,Population Hoechst High Intensity Objects (%),[5],3%
same,Population Membrane Permeable-Phenotype (%),[5],1%
same,Population Mitochondria Different-Phenotype (%),[5],9%
same,Population Mitotic Cells (%),[5],31%
same,Population Normal (%),[5],96%
same,Population Pyknosed Nuclei (%),[5],17%
same,Population Tubulin-Different-Phenotype (%),[5],39%
same,Total Cell Count,[5],128
same,Population Apoptotic (%),[6],57%
same,Population Fragmented Nuclei (%),[6],40%
same,Population Healthy Nuclei (%),[6],42%
same,Population Hoechst High Intensity Objects (%),[6],11%
same,Population Membrane Permeable-Phenotype (%),[6],5%
same,Population Mitochondria Different-Phenotype (%),[6],11%
same,Population Mitotic Cells (%),[6],42%
same,Population Normal (%),[6],88%
same,Population Tubulin-Different-Phenotype (%),[6],50%
same,Total Cell Count,[6],180
same,Population Apoptotic (%),[7],40%
same,Population Fragmented Nuclei (%),[7],13%
same,Population Healthy Nuclei (%),[7],45%
same,Population Hoechst High Intensity Objects (%),[7],39%
same,Population Membrane Permeable-Phenotype (%),[7],0%
same,Population Mitochondria Different-Phenotype (%),[7],17%
same,Population Mitotic Cells (%),[7],60%
same,Population Normal (%),[7],60%
same,Population Pyknosed Nuclei (%),[7],41%
same,Population Tubulin-Different-Phenotype (%),[7],38%
same,Total Cell Count,[7],344
same,Population Apoptotic (%),[8],33%
same,Population Fragmented Nuclei (%),[8],25%
same,Population Healthy Nuclei (%),[8],40%
same,Population Hoechst High Intensity Objects (%),[8],23%
same,Population Membrane Permeable-Phenotype (%),[8],4%
same,Population Mitochondria Different-Phenotype (%),[8],5%
same,Population Mitotic Cells (%),[8],66%
same,Population Normal (%),[8],76%
same,Population Pyknosed Nuclei (%),[8],34%
same,Population Tubulin-Different-Phenotype (%),[8],47%
same,Total Cell Count,[8],273
same,Population Apoptotic (%),[9],65%
same,Population Fragmented Nuclei (%),[9],31%
same,Population Healthy Nuclei (%),[9],51%
same,Population Hoechst High Intensity Objects (%),[9],4%
same,Population Membrane Permeable-Phenotype (%),[9],0%
same,Population Mitochondria Different-Phenotype (%),[9],11%
same,Population Mitotic Cells (%),[9],35%
same,Population Normal (%),[9],96%
same,Population Pyknosed Nuclei (%),[9],16%
same,Population Tubulin-Different-Phenotype (%),[9],30%
same,Total Cell Count,[9],125
same,Population Apoptotic (%),[10],42%
same,Population Fragmented Nuclei (%),[10],45%
same,Population Healthy Nuclei (%),[10],43%
same,Population Hoechst High Intensity Objects (%),[10],10%
same,Population Membrane Permeable-Phenotype (%),[10],8%
same,Population Mitochondria Different-Phenotype (%),[10],10%
same,Population Mitotic Cells (%),[10],57%
same,Population Normal (%),[10],89%
same,Population Pyknosed Nuclei (%),[10],11%
same,Population Tubulin-Different-Phenotype (%),[10],57%
same,Total Cell Count,[10],193
same,Population Apoptotic (%),[11],45%
same,Population Fragmented Nuclei (%),[11],12%
same,Population Healthy Nuclei (%),[11],45%
same,Population Hoechst High Intensity Objects (%),[11],52%
same,Population Membrane Permeable-Phenotype (%),[11],2%
same,Population Mitochondria Different-Phenotype (%),[11],10%
same,Population Mitotic Cells (%),[11],54%
same,Population Normal (%),[11],47%
same,Population Pyknosed Nuclei (%),[11],42%
same,Population Tubulin-Different-Phenotype (%),[11],42%
same,Total Cell Count,[11],358
same,Population Apoptotic (%),[12],30%
same,Population Fragmented Nuclei (%),[12],33%
same,Population Healthy Nuclei (%),[12],33%
same,Population Hoechst High Intensity Objects (%),[12],31%
same,Population Membrane Permeable-Phenotype (%),[12],9%
same,Population Mitochondria Different-Phenotype (%),[12],0%
same,Population Mitotic Cells (%),[12],69%
same,Population Normal (%),[12],68%
same,Population Pyknosed Nuclei (%),[12],33%
same,Population Tubulin-Different-Phenotype (%),[12],43%
same,Total Cell Count,[12],311

# — ChEMBL document CHEMBL5058577, “EUbOPEN Chemogenomics Library 2 (Multiplex)” (2022)
